Reference: ChEMBL document CHEMBL4020838, “The Discovery of ( S)-1-(6-(3-((4-(1-(Cyclopropanecarbonyl)piperidin-4-yl)-2-methylphenyl)amino)-2,3-dihydro-1 H-inden-4-yl)pyridin-2-yl)-5-methyl-1 H-pyrazole-4-carboxylic Acid, a Soluble Guanylate Cyclase Activator Specifically Designed for Topical Ocular Delivery as a Therapy for Glaucoma” (J Med Chem, 2018)
Activity calls are given as the source filed them. No cut-off for these calls is given here.

Legend:
[1] = Activation of HUVEC-derived soluble guanylate cyclase expressed in CHOK1 cells assessed as increase in cGMP production after 1 hr by HTRF assay; assay type: cell-based
Summary of the method: (§1)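 High-throughput assay in Chinese hamster ovary cells expressing sGC. cGMP was measured across a dose range. EC50 and Emax (maximal cGMP produced) were taken from the dose-response curve.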

Homo sapiens [2] = species: Homo sapiens; test: Activation of HUVEC-derived soluble guanylate cyclase expressed in CHOK1 cells assessed as increase in cGMP production after 1 hr by HTRF assay relative to 1-{6-[5-chloro-2-({4-[trans-4-(trifluoromethyl)cyclohexyl]-benzyl}oxy)phenyl)pyridin-2-yl)-5-(trifluoromethyl)-1H-pyrazole-4-carboxylic acid; assay type: cell-based; summary of the method: as §1
[3] = Activation of soluble guanylate cyclase in human GTM3 cells assessed as increase in cGMP production after 30 mins by fluorescence assay; assay type: cell-based
Summary of the method: (§2)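 Immortalized glaucomatous trabecular meshwork (GTM-3) cells expressing endogenous levels of sGC were used. cGMP was read across a dose range. EC50 and Emax were derived from the dose-response curve.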

Homo sapiens [4] = species: Homo sapiens; test: Activation of soluble guanylate cyclase in human GTM3 cells assessed as increase in cGMP production after 30 mins by fluorescence assay relative to 1-{6-[5-chloro-2-({4-[trans-4-(trifluoromethyl)cyclohexyl]-benzyl}oxy)phenyl)pyridin-2-yl)-5-(trifluoromethyl)-1H-pyrazole-4-carboxylic acid; assay type: cell-based; summary of the method: as §2
Oryctolagus cuniculus [5] = test: Toxicity in New Zealand albino rabbit assessed as conjunctival hyperemia at 30 ug administered as single topical dose measured up to 24 hrs post dose; conditions: in vivo, topical_or_ocular
Oryctolagus cuniculus [6] = test: Toxicity in New Zealand albino rabbit assessed as excessive blinking at 30 ug administered as single topical dose measured up to 24 hrs post dose; conditions: in vivo, topical_or_ocular
Oryctolagus cuniculus [7] = test: Toxicity in New Zealand albino rabbit eye up to 300 ug administered as single topical dose measured up to 24 hrs post dose; conditions: in vivo, topical_or_ocular
Cynomolgus monkey [8] = test: Toxicity in laser-induced ocular hypertensive cynomolgus monkey eye at 30 ug administered as single topical dose; parameters: species or system Macaca fascicularis; conditions: in vivo, topical_or_ocular
[9] = Dissociation constant, pKa of the compound; assay type: physicochemical
Cynomolgus monkey [10] = test: Reduction of intraocular pressure in laser-induced ocular hypertensive cynomolgus monkey at 30 ug administered as single topical dose measured after 6 to 24 hrs; assay type: functional; conditions: Macaca fascicularis

| SMILES | EC50 ([1]; CHO-K1, 1 h) [nM] | Emax (Homo sapiens [2]) [%] | EC50 ([3]; Homo sapiens, GTM3, 0.5 h) [nM] | Emax (Homo sapiens [4]) [%] | EC50 [1] [nM] | also measured |
| --- | --- | --- | --- | --- | --- | --- |
| Cc1cc(C2CCN(C(=O)C3CC3)CC2)ccc1OCc1ccsc1-c1cccc(-n2ncc(C(=O)O)c2C(F)(F)F)n1 | 4.5 | 102 | – | – | – | – |
| Cc1cc(C2CCN(C(=O)C3CC3)CC2)ccc1OCc1c(C)csc1-c1cccc(-n2ncc(C(=O)O)c2C(F)(F)F)n1 | < 0.5 | 100 | 40 | 100 | – | – |
| Cc1cc(C2CCN(CC3CC3)CC2)ccc1OCc1ccsc1-c1cccc(-n2ncc(C(=O)O)c2C(F)(F)F)n1 | 430 | 88 | – | – | – | – |
| CCc1cc(COc2ccc(C3CCN(C(=O)C4CC4)CC3)cc2C)c(-c2cccc(-n3ncc(C(=O)O)c3C(F)(F)F)n2)s1 | 2 | 103 | 180 | 68 | – | – |
| Cc1cc(C2CCN(C(=O)C3CC3)CC2)ccc1OCC1=C(c2cccc(-n3ncc(C(=O)O)c3C(F)(F)F)n2)CCCC1 | 0.35 | 101 | 85 | 110 | – | – |
| CCC(=O)N1CCC(c2ccc(OCc3ccsc3-c3cccc(-n4ncc(C(=O)O)c4C(F)(F)F)n3)cc2)CC1 | 25 | 101 | – | – | – | – |
| O=C(Nc1ccc(S(=O)(=O)N2CCOCC2)cc1)c1cc(Cl)ccc1NS(=O)(=O)c1ccc(Cl)s1 | 870 | 95 | – | – | – | – |
| CCc1csc(-c2cccc(-n3ncc(C(=O)O)c3C(F)(F)F)n2)c1COc1ccc(C2CCN(C(=O)C3CC3)CC2)cc1C | 6 | 105 | 160 | 70 | – | – |
| CCc1cc(OCC2=C(c3cccc(-n4ncc(C(=O)O)c4C(F)(F)F)n3)CCCC2(C)C)ccc1C1CCN(C(=O)C2CC2)CC1 | 1 | 99 | 140 | 71 | – | – |
| Cc1cc(C2CCNCC2)ccc1OCc1ccsc1-c1cccc(-n2ncc(C(=O)O)c2C(F)(F)F)n1 | 4200 | 73 | – | – | – | – |
| Cc1cc(COc2ccc(C3CCN(C(=O)C4CC4)CC3)cc2C)c(-c2cccc(-n3ncc(C(=O)O)c3C(F)(F)F)n2)s1 | < 0.1 | 101 | 53 | 100 | – | – |
| Cc1c(C(=O)O)cnn1-c1nc(-c2cccc(C(F)(F)F)c2)cs1 | 162 | 105 | – | – | – | – |
| Cc1cc(C2CCN(C(=O)C3CC3)CC2)ccc1OCc1cc(Cl)sc1-c1cccc(-n2ncc(C(=O)O)c2C(F)(F)F)n1 | 0.15 | 99 | 520 | 97 | – | – |
| Cc1cc(C2CCN(C(=O)C3CC3)CC2)ccc1OCC1=C(c2cccc(-n3ncc(C(=O)O)c3C(F)(F)F)n2)CCC1 | 2.5 | 101 | – | – | – | – |
| Cc1cc(C2CCN(C(=O)C3CC3)CC2)ccc1OC1CCc2cccc(-c3cccc(-n4ncc(C(=O)O)c4C(F)(F)F)n3)c21 (single isomer, unassigned; (+)) [listing 1 of 2 here] | – | – | 10 | – | 1 | – |
| CCc1cc(OCC2=C(c3cccc(-n4ncc(C(=O)O)c4C(F)(F)F)n3)CCCC2C)ccc1C1CCN(C(=O)C2CC2)CC1 (single isomer, unassigned; (+)) [listing 1 of 2 here] | – | – | – | – | 1 | EC50 [3]: 6 nM; Activity (Oryctolagus cuniculus [5]): Toxic; Activity (Oryctolagus cuniculus [6]): Toxic |
| CCc1cc(OCC2=C(c3cccc(-n4ncc(C(=O)O)c4C)n3)CCCC2C)ccc1C1CCN(C(=O)C2CC2)CC1 (single isomer, unassigned; (+)) [listing 1 of 2 here] | – | – | 9 | – | < 0.5 | Activity (Oryctolagus cuniculus [7]): Non-Toxic; Activity (Cynomolgus monkey [8]): Non-Toxic |
| Cc1cc(C2CCN(C(=O)C3CC3)CC2)ccc1NC1CCc2cccc(-c3cccc(-n4ncc(C(=O)O)c4C(F)(F)F)n3)c21 (single isomer, unassigned; (+)) [listing 1 of 2 here] | – | – | – | – | < 0.5 | EC50 [3]: 3 nM; Activity (Oryctolagus cuniculus [5]): Toxic; Activity (Oryctolagus cuniculus [6]): Toxic |
| Cc1cc2c(c(-c3cccc(-n4ncc(C(=O)O)c4C(F)(F)F)n3)c1)C(Nc1ccc(C3CCN(C(=O)C4CC4)CC3)cc1C)CC2 (single isomer, unassigned; (+)) [listing 1 of 2 here] | – | – | 55 | – | 1 | pKa [9]: 3.1 |
| Cc1cc(C2CCN(C(=O)C3CC3)CC2)ccc1OC1CCc2cccc(-c3cccc(-n4cc(C(=O)O)cn4)n3)c21 (single isomer, unassigned; (+)) | 2.5 | 103 | 320 | 70 | – | – |

| SMILES | EC50 ([1]; CHO-K1, 1 h) [nM] | Emax (Homo sapiens [2]) [%] | EC50 ([3]; Homo sapiens, GTM3, 0.5 h) [nM] | Emax (Homo sapiens [4]) [%] | EC50 [1] [nM] | also measured |
| --- | --- | --- | --- | --- | --- | --- |
| CCc1cc(OCC2=C(c3cccc(-n4ncc(C(=O)O)c4C(F)(F)F)n3)CCCC2C)ccc1C1CCN(C(=O)C2CC2)CC1 (single isomer, unassigned; (+)) [listing 2 of 2 here] | – | 102 | – | 85 | – | – |
| CCc1cc(OCC2=C(c3cccc(-n4ncc(C(=O)O)c4C)n3)CCCC2C)ccc1C1CCN(C(=O)C2CC2)CC1 (single isomer, unassigned; (+)) [listing 2 of 2 here] | – | 101 | – | 120 | – | Activity (Cynomolgus monkey [10]): Active |
| Cc1cc(C2CCN(C(=O)C3CC3)CC2)ccc1NC1CCc2cccc(-c3cccc(-n4ncc(C(=O)O)c4C(F)(F)F)n3)c21 (single isomer, unassigned; (+)) [listing 2 of 2 here] | – | 100 | – | 89 | – | – |
| Cc1cc(C2CCN(C(=O)C3CC3)CC2)ccc1OC1CCc2cccc(-c3cccc(-n4ncc(C(=O)O)c4C(F)(F)F)n3)c21 (single isomer, unassigned; (+)) [listing 2 of 2 here] | – | 102 | – | 100 | – | – |
| Cc1cc2c(c(-c3cccc(-n4ncc(C(=O)O)c4C(F)(F)F)n3)c1)C(Nc1ccc(C3CCN(C(=O)C4CC4)CC3)cc1C)CC2 (single isomer, unassigned; (+)) [listing 2 of 2 here] | – | 101 | – | 85 | – | – |
| Cc1cc(C2CCN(C(=O)C3CC3)CC2)ccc1OC1CCc2cccc(-c3cccc(-n4ncc(C(=O)O)c4C(F)(F)F)n3)c21 (single isomer, unassigned; (-)) [listing 1 of 2 here] | – | – | – | – | 7 | – |
| Cc1cc(C2CCN(C(=O)C3CC3)CC2)ccc1NC1CCc2cccc(-c3cccc(-n4ncc(C(=O)O)c4C(F)(F)F)n3)c21 (single isomer, unassigned; (-)) [listing 1 of 2 here] | – | – | – | – | 37 | EC50 [3]: 1200 nM |
| Cc1cc2c(c(-c3cccc(-n4ncc(C(=O)O)c4C(F)(F)F)n3)c1)C(Nc1ccc(C3CCN(C(=O)C4CC4)CC3)cc1C)CC2 (single isomer, unassigned; (-)) [listing 1 of 2 here] | – | – | – | – | 24 | – |
| Cc1cc(C2CCN(C(=O)C3CC3)CC2)ccc1NC1CCc2cccc(-c3cccc(-n4ncc(C(=O)O)c4C(F)(F)F)n3)c21 (single isomer, unassigned; (-)) [listing 2 of 2 here] | – | 101 | – | 97 | – | – |
| Cc1cc(C2CCN(C(=O)C3CC3)CC2)ccc1OC1CCc2cccc(-c3cccc(-n4ncc(C(=O)O)c4C(F)(F)F)n3)c21 (single isomer, unassigned; (-)) [listing 2 of 2 here] | – | 100 | – | – | – | – |
| Cc1cc2c(c(-c3cccc(-n4ncc(C(=O)O)c4C(F)(F)F)n3)c1)C(Nc1ccc(C3CCN(C(=O)C4CC4)CC3)cc1C)CC2 (single isomer, unassigned; (-)) [listing 2 of 2 here] | – | 99 | – | – | – | – |
| Cc1cc(C2CCN(C(=O)C3CC3)CC2)ccc1NC1CCc2cccc(-c3cccc(-n4ncc(C(=O)O)c4C)n3)c21 (stereo in doubt; (+)-23) [listing 1 of 2 here] | – | – | – | – | < 0.5 | EC50 [3]: 5 nM; Activity (Oryctolagus cuniculus [7]): Non-Toxic; Activity (Cynomolgus monkey [8]): Non-Toxic; pKa [9]: 4.3 |
| Cc1cc(C2CCN(C(=O)C3CC3)CC2)ccc1NC1CCc2cccc(-c3cccc(-n4ncc(C(=O)O)c4C)n3)c21 (stereo in doubt; (+)-23) [listing 2 of 2 here] | – | 104 | – | 106 | – | Activity (Cynomolgus monkey [10]): Active |
| CCc1cc(OCC2=C(c3cccc(-n4ncc(C(=O)O)c4C(F)(F)F)n3)CCCC2C)ccc1C1CCN(C(=O)C2CC2)CC1 (stereo in doubt; (-)-17) [listing 1 of 2 here] | – | – | – | – | 9 | EC50 [3]: 170 nM |
| CCc1cc(OCC2=C(c3cccc(-n4ncc(C(=O)O)c4C(F)(F)F)n3)CCCC2C)ccc1C1CCN(C(=O)C2CC2)CC1 (stereo in doubt; (-)-17) [listing 2 of 2 here] | – | 100 | – | 63 | – | – |
| Cc1cc(C2CCN(C(=O)C3CC3)CC2)ccc1NC1CCc2cccc(-c3cccc(-n4ncc(C(=O)O)c4C)n3)c21 (stereo in doubt; (-)-23) [listing 1 of 2 here] | – | – | – | – | 17 | EC50 [3]: 490 nM |
| Cc1cc(C2CCN(C(=O)C3CC3)CC2)ccc1NC1CCc2cccc(-c3cccc(-n4ncc(C(=O)O)c4C)n3)c21 (stereo in doubt; (-)-23) [listing 2 of 2 here] | – | 102 | – | 82 | – | – |
| CCc1cc(OCC2=C(c3cccc(-n4ncc(C(=O)O)c4C)n3)CCCC2C)ccc1C1CCN(C(=O)C2CC2)CC1 (stereo in doubt; (-)-24) [listing 1 of 2 here] | – | – | – | – | 3 | – |
| CCc1cc(OCC2=C(c3cccc(-n4ncc(C(=O)O)c4C)n3)CCCC2C)ccc1C1CCN(C(=O)C2CC2)CC1 (stereo in doubt; (-)-24) [listing 2 of 2 here] | – | 101 | – | – | – | – |
| O=C(O)CCCCN(CCc1ccccc1OCc1ccc(CCc2ccccc2)cc1)Cc1ccc(C(=O)O)cc1 [CINACIGUAT] | 1 | 93 | 4 | 15 | – | – |
